# Screening data from PubChem BioAssay.
# In the library only some 3.7% were active in any assay of this set; here they are far more common.
# PKD1 inh: inhibitors of human PKD1 kinase, biochemical, fluorescence polarization; inhibition, % (no concentration beside the values); PKD1 kinase fluorescence polarization assay; 200,000 compounds, 0.056% hits; in the data active = inhibition above about 50%
# m-calpain inh: inhibitors of pig calpain II, primary screen, biochemical, fluorogenic peptide substrate, 1536-well; purified calpain II, 30 min; inhibition, % at 16 µM; 220,000 compounds, 0.37% hits;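 active = inhibition above about 50%, limit read from the data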
# KCC2 mod: KCC2 cotransporter modulators, thallium flux, primary screen, cell-based, HEK293 KCC2, FluoZin-2 fluorescence, MLSMR; Solute carrier family 12 member 5 (Homo sapiens), Q9H2X9; KCC2 cells, thallium flux FluoZin-2 fluorescence; B-score of Tl+ flux slope (higher = more flux/activation; lower = inhibition) at 10 µM; 190,000 compounds, 2.2% hits; AID 1456, 2008;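 active = thallium flux slope and its plate-corrected score both differing from the plate sample mean at a set confidence after two filtering rounds, in either direction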;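 note: slope of fluorescence scaled to starting intensity during 10 to 20 s after thallium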
# ROMK primary: ROMK potassium channel modulators, primary screen, cell-based, thallium flux, MLSMR library; ATP-sensitive inward rectifier potassium channel 1 (Homo sapiens), P48048; 130,000 compounds, 2% hits; B-score at 10 µM; Tet-inducible ROMK, thallium flux fluorescence; actives lie on both sides; AID 1918, 2009;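 active = signal ratio slope over the read window, or its plate-corrected B-score, at least 3 SD from the plate mean, either direction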;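 note: B-score of the F/F0 ratio slope over 7 to 12 s after thallium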
# Mdm2 ligase inh: MDM2-luciferase reporter signal enhancers, primary screen, MDM2 E3 ligase inhibitor project, cell-based, luminescence, 1536-well. signal enhancement, % at 5 µM. AID 1230, 2008. 210,000 compounds, 0.11% hits. cell-based MDM2 ubiquitination luciferase reporter, 2 h; 0 = plate control, 100 = twice control, blank-subtracted. E3 ubiquitin-protein ligase Mdm2 (Homo sapiens), Q00987;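 active = signal enhancement of 30% or more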;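 note: luminescence tracks abundance of the self-degrading MDM2-luciferase fusion protein; higher signal means inhibition of MDM2 E3 ligase activity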
#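 system = mammalian cells stably expressing self-ubiquitinating, self-degrading MDM2 E3–luciferase fusion | quantity = 2000 cells per well seeded | incubation = 4 h cell settling then 2 h compound exposure, 37 °C | signal = SteadyLite luminescence, 15 min reagent step | benchmarks = plate control and blank wells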
# Arbovirus inh: antivirals against arbovirus infection, primary screen, cell-based, full library, 10K replicate subset. arbovirus infection cell-based antiviral screen. inhibition, % at 10 µM. 200,000 compounds, 0.37% hits. AID 1251, 2008; in the data active = inhibition above about 30%
# KCC2 secondary: KCC2 modulators in sodium-free buffer, confirmation, cell-based, HEK293 KCC2, thallium flux, secondary assay; shares compounds with KCC2 mod; FluoZin2 fluorescence; hits give high values; normalised thallium flux (F/F0 slope) at 10 µM; 3,700 compounds, 15% hits;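 active = thallium flux slope above the same plate's solvent-only control mean plus 3 SD; inconclusive = the two replicate wells disagree; inactive = no significant difference from solvent-only control wells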
# KCC2 bumet counter: thallium flux persisting under bumetanide in KCC2 cells, confirmation, counter-screen for KCC2 modulator project, cell-based, HEK293 KCC2, FluoZin2, secondary assay 3 | 3,700 compounds, 49% hits | normalized thallium flux at 10 µM | HEK293-KCC2 + bumetanide/ouabain; hits give high values | shares compounds with KCC2 mod;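 active = thallium entry rate above the same plate's blocked-transporter control wells by more than 3 SD; inconclusive = the two repeat wells disagree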;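 note: raw slope of fluorescence over initial fluorescence between 10 and 20 s after thallium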
# KCC2 secondary2: KCC2 modulators without ouabain present, confirmation, cell-based, HEK293 KCC2, thallium flux, FluoZin2, secondary assay 2; normalized thallium flux at 10 µM; 3,700 compounds, 23% hits; shares compounds with KCC2 mod; AID 1715, 2009; thallium flux FluoZin2 fluorescence; actives lie on both sides; F/F0 rise rate, 10–20 s post-thallium;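 active = thallium flux slope more than 3 SD above or below the plate's solvent-only control mean, mostly below; inconclusive = the two repeat wells disagreed; inactive = no significant shift from solvent-only controls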
# HEK counter1: thallium flux modulation in parental HEK cells, confirmation, counter-screen for KCC2 modulator project, cell-based, counterscreen 1; shares compounds with KCC2 mod; HEK293 parental cells, thallium flux FluoZin2, ouabain; baseline-ratio fluorescence slope, 10–20 s after thallium; thallium flux rate (normalised fluorescence) at 10 µM; 3,700 compounds, 46% hits;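 active = thallium flux rate significantly above the same plate's solvent-only control wells, beyond their mean plus 3 SD; inconclusive = the two replicate wells gave conflicting results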
# KCC2 ouabain: KCC2 inhibitors and activators, ouabain retest, confirmation, HEK-KCC2 cells; shares compounds with KCC2 mod; HEK293-KCC2, thallium flux FluoZin2 fluorescence; bidirectional: low = inhibitor, high = activator; raw Tl+ flux slope (below DMSO = inhibition, above = activation) at 10 µM; 3,700 compounds, 48% hits; AID 1717, 2009;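 active = thallium flux slope beyond 3 SD from same-plate DMSO control mean in most replicates, usually higher, sometimes lower; inconclusive = repeat tests gave conflicting results; inactive = no significant difference from controls in most replicates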;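 note: slope of initial-normalized fluorescence between seconds 10 and 20 after thallium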
# HEK293 Tl flux2: native HEK Tl+ uptake effects, second counter-screen – HEK cells, counterscreen 2, counter-screen for KCC2 modulator project, confirmation; AID 1718, 2009; HEK293 parental, thallium flux FluoZin-2 fluorescence slope; thallium flux slope at 10 µM; 3,700 compounds, 33% hits; shares compounds with KCC2 mod;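 active = thallium flux slope above the same plate's solvent-control mean plus 3 SD in both duplicate wells; inconclusive = duplicate wells that disagreed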;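 note: run without ouabain in cells lacking the KCC2 cotransporter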
# A number is an active result; n = inactive; u = inconclusive; x = not tested or not shown.
SMILES,PKD1 inh,m-calpain inh,KCC2 mod,ROMK primary,Mdm2 ligase inh,Arbovirus inh,KCC2 secondary,KCC2 bumet counter,KCC2 secondary2,HEK counter1,KCC2 ouabain,HEK293 Tl flux2
CCN(CC)c1ccc(NC(=O)c2cc(Cl)ccc2OC)cc1,n,n,x,n,n,n,x,x,x,x,x,x
CCOc1ccc(/C=N/n2cc(-c3ccccc3)[nH]c2=S)cc1,n,n,28,n,n,n,u,0.057,n,0.026,0.053,0.012
O=C(O)c1ccc(NC(=S)NC(=O)c2cccc(COc3ccccc3)c2)cc1,n,n,-3.73,n,n,n,n,u,n,n,u,n
CCOC(=O)N1CCN(C(=S)NC(=O)C23CC4CC(CC(C4)C2)C3)CC1,n,n,5.91,n,n,n,n,0.0297,n,0.0118,u,n
O=C(COc1ccccc1)NC(=S)Nc1ccc(Br)cn1,x,n,85,x,n,x,n,0.045,0.0484,0.0532,0.0519,0.0409
Cc1ccccc1S(=O)(=O)/N=C(/c1ccccc1)N1CCOCC1,n,n,n,n,n,n,x,x,x,x,x,x
CCn1c(SCC(=O)Nc2nc3ccccc3s2)nc2c(c1=O)SC(C)C2 (stereo unspecified),n,n,-4.1,x,n,n,n,n,n,0.0057,0.02,n
CCOC(=O)c1sc(-c2ccc(Cl)cc2)nc1O,x,n,14.8,x,n,x,n,0.0216,n,0.0106,n,u
COc1ccc(C(=O)NNC(=O)CSc2nnc(C)n2C)cc1,n,n,n,n,n,n,x,x,x,x,x,x
COc1cc([N+](=O)[O-])cc2cc(C(=O)N3CCCC3)c(=O)oc12,n,n,n,n,n,n,x,x,x,x,x,x
O=c1[nH]c(=O)n(C2CCCO2)cc1Br (stereo unspecified),n,n,3.9,x,n,n,n,n,n,n,n,n
COC(=O)CN1C(=S)N(Cc2ccccc2)C(=O)C1CC(=O)Nc1ccc(Br)cc1 (stereo unspecified),n,n,n,x,n,n,x,x,x,x,x,x
CC(/C=C/c1ccco1)=N/NC(=O)c1ccccc1Cl,n,n,n,x,n,n,x,x,x,x,x,x
O=[N+]([O-])c1ccc(-c2ccc(/C=N/Nc3nc(N4CCCC4)nc(N4CCCC4)n3)o2)cc1,n,n,n,n,n,n,x,x,x,x,x,x
Cc1ccc2nc3c(cc2c1)c(NC(=O)c1ccccn1)nn3CC(C)C,n,n,x,x,n,n,x,x,x,x,x,x
